Laboratory results as given in ChEMBL document CHEMBL4368909, “Identification of Dihydrofuro[3,4- d]pyrimidine Derivatives as Novel HIV-1 Non-Nucleoside Reverse Transcriptase Inhibitors with Promising Antiviral Activities and Desirable Physicochemical Properties” (J Med Chem, 2019).
Converted amounts (≈) assume the structure as drawn.

Columns and labels:
[1] = Aqueous solubility of the compound at pH at 2 by HPLC analysis; assay type: physicochemical; details: buffer, pH 2
Outline: (§1)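 Aqueous solubility read by HPLC in buffer at pH 2.0, 7.0 or 7.4.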

[2] = Aqueous solubility of the compound at pH at 7.4 by HPLC analysis; assay type: physicochemical; details: buffer, pH 7.4; outline: as §1
[3] = Aqueous solubility of the compound at pH at 7 by HPLC analysis; assay type: physicochemical; details: buffer, pH 7; outline: as §1
[4] = system: Human immunodeficiency virus 1; test: Antiviral activity against HIV1 NL4-3 infected in human TZM-bl cells after 2 days by luciferase-bright glo assay; assay type: functional, organism-based; details: Human immunodeficiency virus 1, NL4-3, TZM-bl, 48 h
[5] = Aqueous solubility of the compound in FASSIF by HPLC analysis; assay type: physicochemical; details: simulated gi fluid
Outline: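 Solubility read by HPLC in fasted state simulated intestinal fluid (FaSSIF).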

[6] = Selectivity ratio of CC50 for human TZM-bl cells to EC50 for HIV1 NL4-3 infected in human TZM-bl cells; assay type: toxicity, cell-based; details: read-out: Ratio CC50/EC50
Outline: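 The selectivity index is CC50/EC50 in TZM-bl cells against NL4-3. […] The highest concentration tested was 125 ng/mL.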

TZM = test: Cytotoxicity against human TZM-bl cells after 4 days by XTT assay; assay type: cell-based; details: 96 h
[7] = system: Human immunodeficiency virus 1; test: Antiviral activity against HIV1 harboring reverse transcriptase Y181C mutant infected in human MT4 cells assessed as reduction in virus-induced cytopathic effect after 5 days by MTT assay; assay type: functional, organism-based; details: Human immunodeficiency virus 1, MT4, 120 h
[8] = system: Human immunodeficiency virus 1; test: Antiviral activity against HIV1 harboring reverse transcriptase Y188L mutant infected in human MT4 cells assessed as reduction in virus-induced cytopathic effect after 5 days by MTT assay; assay type: functional, organism-based; details: Human immunodeficiency virus 1, MT4, 120 h
[9] = Selectivity ratio of CC50 for human MT4 cells to EC50 for HIV1 harboring reverse transcriptase E138K mutant infected in human MT4 cells; assay type: toxicity, cell-based; details: read-out: Ratio CC50/EC50
[10] = system: Human immunodeficiency virus 1; test: Resistance factor, ratio of EC50 for HIV1 harboring reverse transcriptase Y181C mutant to EC50 for wild type HIV1; assay type: functional
Outline: (§2)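 The resistance factor is the EC50 against the mutant strain divided by the EC50 against wild-type HIV-1. Both were measured in MT-4 cells by MTT read-out of protection from virus-induced cytopathicity.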

[11] = Selectivity ratio of CC50 for human MT4 cells to EC50 for HIV1 RES056 infected in human MT4 cells; assay type: toxicity, cell-based; details: read-out: Ratio CC50/EC50
[12] = system: Human immunodeficiency virus 1; test: Resistance factor, ratio of EC50 for HIV1 harboring reverse transcriptase E138K mutant to EC50 for wild type HIV1; assay type: functional; outline: as §2
[13] = Selectivity ratio of CC50 for human MT4 cells to EC50 for HIV1 harboring reverse transcriptase Y188L mutant infected in human MT4 cells; assay type: toxicity, cell-based; details: read-out: Ratio CC50/EC50
[14] = system: Human immunodeficiency virus 1; test: Antiviral activity against HIV1 harboring reverse transcriptase L100I mutant infected in human MT4 cells assessed as reduction in virus-induced cytopathic effect after 5 days by MTT assay; assay type: functional, organism-based; details: Human immunodeficiency virus 1, MT4, 120 h
[15] = Selectivity ratio of CC50 for human MT4 cells to EC50 for HIV1 3B infected in human MT4 cells; assay type: toxicity, cell-based; details: read-out: Ratio CC50/EC50
[16] = system: Human immunodeficiency virus 1; test: Antiviral activity against HIV1 harboring reverse transcriptase F227L/V106A double mutant infected in human MT4 cells assessed as reduction in virus-induced cytopathic effect after 5 days by MTT assay; assay type: functional, organism-based; details: Human immunodeficiency virus 1, MT4, 120 h
[17] = Selectivity ratio of CC50 for human MT4 cells to EC50 for HIV1 harboring reverse transcriptase K103N mutant infected in human MT4 cells; assay type: toxicity, cell-based; details: read-out: Ratio CC50/EC50
[18] = system: Human immunodeficiency virus 1; test: Antiviral activity against HIV1 RES056 infected in human MT4 cells assessed as reduction in virus-induced cytopathic effect after 5 days by MTT assay; assay type: functional, organism-based; details: Human immunodeficiency virus 1, RES056, MT4, 120 h
[19] = biological target: Human immunodeficiency virus type 1 reverse transcriptase (Human immunodeficiency virus 1, UniProt Q72547); test: Inhibition of recombinant HIV1 reverse transcriptase using (DIG)-dUTP and biotin-labeled dNTPs as substrate after 1 hr by ELISA
[20] = system: Human immunodeficiency virus 1; test: Resistance factor, ratio of EC50 for HIV1 harboring reverse transcriptase L100I mutant to EC50 for wild type HIV1; assay type: functional; outline: as §2
[21] = Selectivity ratio of CC50 for human MT4 cells to EC50 for HIV1 harboring reverse transcriptase L100I mutant infected in human MT4 cells; assay type: toxicity, cell-based; details: read-out: Ratio CC50/EC50
[22] = system: Human immunodeficiency virus 2; test: Antiviral activity against HIV2 ROD infected in human MT4 cells assessed as reduction in virus-induced cytopathic effect after 5 days by MTT assay; details: Human immunodeficiency virus 2, ISOLATE ROD, MT4, 120 h
[23] = Selectivity ratio of CC50 for human MT4 cells to EC50 for HIV1 harboring reverse transcriptase F227L/V106A double mutant infected in human MT4 cells; assay type: toxicity, cell-based; details: read-out: Ratio CC50/EC50
[24] = system: Human immunodeficiency virus 1; test: Antiviral activity against HIV1 harboring reverse transcriptase K103N mutant infected in human MT4 cells assessed as reduction in virus-induced cytopathic effect after 5 days by MTT assay; assay type: functional, organism-based; details: Human immunodeficiency virus 1, MT4, 120 h
[25] = system: Human immunodeficiency virus 1; test: Antiviral activity against wild type HIV1 3B infected in human MT4 cells assessed as reduction in virus-induced cytopathic effect after 5 days by MTT assay; assay type: functional, organism-based; details: Human immunodeficiency virus 1, 3B, MT4, 120 h
[26] = system: Human immunodeficiency virus 1; test: Resistance factor, ratio of EC50 for HIV1 harboring reverse transcriptase F227L/V106A double mutant to EC50 for wild type HIV1; assay type: functional; outline: as §2
[27] = Selectivity ratio of CC50 for human MT4 cells to EC50 for HIV1 harboring reverse transcriptase Y181C mutant infected in human MT4 cells; assay type: toxicity, cell-based; details: read-out: Ratio CC50/EC50
[28] = system: Human immunodeficiency virus 1; test: Antiviral activity against HIV1 harboring reverse transcriptase E138K mutant infected in human MT4 cells assessed as reduction in virus-induced cytopathic effect after 5 days by MTT assay; assay type: functional, organism-based; details: Human immunodeficiency virus 1, MT4, 120 h
[29] = system: Human immunodeficiency virus 1; test: Resistance factor, ratio of EC50 for HIV1 harboring reverse transcriptase Y188L mutant to EC50 for wild type HIV1; assay type: functional; outline: as §2
MT4 = test: Cytotoxicity against human MT4 cells after 5 days by MTT assay; assay type: cell-based; details: mt4, 120 h
[30] = system: Human immunodeficiency virus 1; test: Resistance factor, ratio of EC50 for HIV1 harboring reverse transcriptase K103N mutant to EC50 for wild type HIV1; assay type: functional; outline: as §2

SMILES | solubility [1] [µg/mL] | EC50 [7] [nM] | EC50 [8] [nM] | Ratio EC50 [10] | selectivity ratio [11] | Ratio EC50 [12] | EC50 [14] [nM] | selectivity ratio [15] | EC50 [16] [nM] | EC50 [18] [nM] | IC50 [19] [nM] | Ratio EC50 [20] | EC50 [22] [nM] | EC50 [24] [nM] | EC50 [25] [nM] | Ratio EC50 [26] | EC50 [28] [nM] | Ratio EC50 [29] | CC50 (MT4) [nM] | Ratio EC50 [30] | also measured
Cc1cc(C#N)cc(C)c1Oc1nc(NC2CCN(Cc3ccc(S(N)(=O)=O)cc3)CC2)nc2ccsc12 | 190 (≈ 346 µM) | – | – | – | – | – | – | – | – | – | – | – | – | – | – | – | – | – | – | – | solubility [2]: < 1 µg/mL; solubility [3]: 0.05 µg/mL (≈ 0.0911 µM); EC50 [4]: 1.16 nM; solubility [5]: 1.24 µg/mL (≈ 2.26 µM); selectivity ratio [6]: 196; CC50 (TZM): > 227 nM
Cc1cc(C#N)cc(C)c1Oc1nc(NC2CCN(Cc3ccc(S(C)(=O)=O)cc3)CC2)nc2c1COC2 | 164 (≈ 307 µM) | 4.9 | 7.9 | 2.5 | 752 | 4 | 3.4 | 15900 | 7.2 | 41.6 | 77 | 1.8 | > 27000 | 2 | 1.9 | 3.7 | 7.8 | 4 | 31300 | 1 | selectivity ratio [9]: 3990; selectivity ratio [13]: 3940; selectivity ratio [17]: 15200; selectivity ratio [21]: 9050; selectivity ratio [23]: 4350; selectivity ratio [27]: 6320; solubility [2]: < 1 µg/mL; solubility [3]: 1.37 µg/mL (≈ 2.57 µM); solubility [5]: 23.6 µg/mL (≈ 44.2 µM)
Cc1cc(C#N)cc(C)c1Oc1nc(NC2CCN(Cc3ccc(S(N)(=O)=O)cc3)CC2)nc2c1COC2 | 174 (≈ 325 µM) | 5.4 | 15.2 | 1.9 | 725 | 2.7 | 3 | 9520 | 12.7 | 38 | 109 | 1.1 | ≥ 8370 | 2.9 | 2.8 | 4.2 | 7.9 | 5.3 | 27500 | 1 | selectivity ratio [9]: 3470; selectivity ratio [13]: 1810; selectivity ratio [17]: 9220; selectivity ratio [21]: 8940; selectivity ratio [23]: 2270; selectivity ratio [27]: 5090; solubility [2]: 5.68 µg/mL (≈ 10.6 µM); solubility [3]: 10.3 µg/mL (≈ 19.3 µM); solubility [5]: 8.42 µg/mL (≈ 15.7 µM)
Cc1cc(C#N)cc(C)c1Oc1nc(NC2CCN(Cc3ccc(C(N)=O)cc3)CC2)nc2c1SCC2 | – | 8.4 | 22.1 | 1.8 | 3800 | 3.3 | 15.2 | 34200 | 36.5 | 43.6 | 66 | 3.3 | > 165000 | 5 | 4.8 | 7.9 | 15.3 | 4.8 | 165000 | 1.1 | selectivity ratio [9]: 9520; selectivity ratio [13]: 6590; selectivity ratio [17]: 28900; selectivity ratio [21]: 9580; selectivity ratio [23]: 4000; selectivity ratio [27]: 17300
Cc1cc(C#N)cc(C)c1Oc1nc(NC2CCN(Cc3ccncc3)CC2)nc2c1COC2 | 223 (≈ 488 µM) | 4.9 | 7.8 | 2.1 | 871 | 2.6 | 4.1 | 15900 | 10.5 | 43.1 | 56 | 1.8 | 5120 | 1.2 | 2.3 | 4.4 | 6.2 | 3.3 | 37600 | 0.5 | selectivity ratio [9]: 6020; selectivity ratio [13]: 4770; selectivity ratio [17]: 31200; selectivity ratio [21]: 9040; selectivity ratio [23]: 3580; selectivity ratio [27]: 7630; solubility [3]: 14.6 µg/mL (≈ 32 µM); solubility [5]: 8.57 µg/mL (≈ 18.8 µM)
Cc1cc(C#N)cc(C)c1Oc1nc(NC2CCN(Cc3ccc(S(N)(=O)=O)cc3)CC2)nc2c1CCC2 | – | 14.2 | 14 | 12.9 | – | 38.4 | 5.9 | – | 35.6 | 25.8 | 91 | 5.3 | 58300 | 11 | 1.1 | 32.3 | 42.3 | 12.7 | > 234000 | 10 | –
Cc1cc(C#N)cc(C)c1Oc1nc(NC2CCN(Cc3ccncc3)CC2)nc2c1CCCC2 | – | – | – | – | 440 | – | – | 8750 | – | 172 | 72 | – | 21700 | – | 8.6 | – | – | – | 75800 | – | –
Cc1cc(C#N)cc(C)c1Oc1nc(NC2CCN(Cc3ccc(S(N)(=O)=O)cc3)CC2)nc2c1SCCC2 | – | 10.4 | 8 | 3.8 | – | 3.1 | 12.9 | – | 22.3 | 40.6 | – | 4.7 | > 148000 | 5.2 | 2.7 | 8.3 | 8.5 | 3 | ≥ 148000 | 1.9 | –
Cc1cc(C#N)cc(C)c1Oc1nc(NC2CCN(Cc3ccc([N+](=O)[O-])cc3)CC2)nc2c1SCC2 | – | – | – | – | 12 | – | – | 770 | – | 495 | 175 | – | > 6180 | – | 8 | – | – | – | 6180 | – | –
Cc1cc(C#N)cc(C)c1Oc1nc(NC2CCN(Cc3ccc([N+](=O)[O-])cc3)CC2)nc2c1CCC2 | – | – | – | – | 9 | – | – | 599 | – | 941 | 241 | – | > 8730 | – | 14.5 | – | – | – | 8730 | – | –
Cc1cc(C#N)cc(C)c1Oc1nc(NC2CCN(Cc3ccc(S(C)(=O)=O)cc3)CC2)nc2c1CCC2 | – | – | – | – | 40 | – | – | 1500 | – | 187 | 157 | – | 41800 | – | 4.9 | – | – | – | 7450 | – | –
